From ChEMBL document CHEMBL5712079, “The H3K27me3-demethylase KDM6A is suppressed in breast cancer stem-like cells, and enables the resolution of bivalency during the mesenchymal-epithelial transition” (Oncotarget, 2017)
Calls of active or inactive are those of the source. The rule behind the calls is not given here.

Key:
Type in all cases: cell-based
[1] = target: Lysine-specific demethylase 6A (Homo sapiens) (UniProt O15550); assay: Inhibition of KDM6A in human MCF-10A cell assessed as FAM117A gene expression at 50 nM by qRT-PCR analysis
Outline: (§1)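 MCF10A monolayers were exposed to TGFB at 2.5 ng/ml for 6 days to induce EMT, then cultured without TGFB for 10 days (MET) with compound at 50 nM or DMSO vehicle. Vehicle-only and TGFB-only arms served as references. RNA was analysed by qRT-PCR, normalised to GAPDH by 2^-ΔΔCt, and run in triplicate (mean ± SD). Significance was by unpaired t-tests with Holm-Sidak correction.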

[2] = target: Lysine-specific demethylase 6A (Homo sapiens) (UniProt O15550); assay: Inhibition of KDM6A in human MCF-10A cell assessed as ILKAP gene expression at 50 nM by qRT-PCR analysis; outline: as §1
[3] = target: Lysine-specific demethylase 6A (Homo sapiens) (UniProt O15550); assay: Inhibition of KDM6A in human MCF-10A cell assessed as PKP2 gene expression at 50 nM by qRT-PCR analysis; outline: as §1
[4] = target: Lysine-specific demethylase 6A (Homo sapiens) (UniProt O15550); assay: Inhibition of KDM6A in human MCF-10A cell assessed as COBLL1 gene expression at 50 nM by qRT-PCR analysis; outline: as §1
[5] = target: Lysine-specific demethylase 6A (Homo sapiens) (UniProt O15550); assay: Inhibition of KDM6A in human MCF-10A cell assessed as THOC6 gene expression at 50 nM by qRT-PCR analysis; outline: as §1
[6] = target: Lysine-specific demethylase 6A (Homo sapiens) (UniProt O15550); assay: Inhibition of KDM6A in human MCF-10A cell assessed as CCNA1 gene expression at 50 nM by qRT-PCR analysis; outline: as §1
[7] = target: Lysine-specific demethylase 6A (Homo sapiens) (UniProt O15550); assay: Inhibition of KDM6A in human MCF-10A cell assessed as CBX4 gene expression at 50 nM by qRT-PCR analysis; outline: as §1
[8] = target: Lysine-specific demethylase 6A (Homo sapiens) (UniProt O15550); assay: Inhibition of KDM6A in human MCF-10A cell assessed as FAM60A gene expression at 50 nM by qRT-PCR analysis; outline: as §1
[9] = target: Lysine-specific demethylase 6A (Homo sapiens) (UniProt O15550); assay: Inhibition of KDM6A in human MCF-10A cell assessed as MAP3K9 gene expression at 50 nM by qRT-PCR analysis; outline: as §1
[10] = target: Lysine-specific demethylase 6A (Homo sapiens) (UniProt O15550); assay: Inhibition of KDM6A in human MCF-10A cell assessed as LRRC8D gene expression at 50 nM by qRT-PCR analysis; outline: as §1
[11] = target: Lysine-specific demethylase 6A (Homo sapiens) (UniProt O15550); assay: Inhibition of KDM6A in human MCF-10A cell assessed as FZD8 gene expression at 50 nM by qRT-PCR analysis; outline: as §1
[12] = target: Lysine-specific demethylase 6A (Homo sapiens) (UniProt O15550); assay: Inhibition of KDM6A in human MCF-10A cell assessed as MED30 gene expression at 50 nM by qRT-PCR analysis; outline: as §1
[13] = target: Lysine-specific demethylase 6A (Homo sapiens) (UniProt O15550); assay: Inhibition of KDM6A in human MCF-10A cell assessed as ZNF232 gene expression at 50 nM by qRT-PCR analysis; outline: as §1
[14] = target: Lysine-specific demethylase 6A (Homo sapiens) (UniProt O15550); assay: Inhibition of KDM6A in human MCF-10A cell assessed as vimentin expression at 50 nM by immunostaining analysis
Outline: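 MCF10A cells received TGFB (2.5 ng/ml; vehicle was 4 mM HCl with 0.1% BSA) to induce EMT, then TGFB was withdrawn in the presence of compound (50 nM) or DMSO. Cells were fixed and immunostained for vimentin and imaged by inverted fluorescence microscopy.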

[15] = target: Lysine-specific demethylase 6A (Homo sapiens) (UniProt O15550); assay: Inhibition of KDM6A in human MCF-10A cell assessed as H2AFY2 gene expression at 50 nM by qRT-PCR analysis; outline: as §1
[16] = target: Lysine-specific demethylase 6A (Homo sapiens) (UniProt O15550); assay: Inhibition of KDM6A in human MCF-10A cell assessed as PUS3 gene expression at 50 nM by qRT-PCR analysis; outline: as §1
[17] = target: Lysine-specific demethylase 6A (Homo sapiens) (UniProt O15550); assay: Inhibition of KDM6A in human MCF-10A cell assessed as CDK4 gene expression at 50 nM by qRT-PCR analysis; outline: as §1
[18] = target: Lysine-specific demethylase 6A (Homo sapiens) (UniProt O15550); assay: Inhibition of KDM6A in human MCF-10A cell assessed as C60ORF14 gene expression at 50 nM by qRT-PCR analysis; outline: as §1

Sequence of Lysine-specific demethylase 6A (Homo sapiens) (O15550 whole entry): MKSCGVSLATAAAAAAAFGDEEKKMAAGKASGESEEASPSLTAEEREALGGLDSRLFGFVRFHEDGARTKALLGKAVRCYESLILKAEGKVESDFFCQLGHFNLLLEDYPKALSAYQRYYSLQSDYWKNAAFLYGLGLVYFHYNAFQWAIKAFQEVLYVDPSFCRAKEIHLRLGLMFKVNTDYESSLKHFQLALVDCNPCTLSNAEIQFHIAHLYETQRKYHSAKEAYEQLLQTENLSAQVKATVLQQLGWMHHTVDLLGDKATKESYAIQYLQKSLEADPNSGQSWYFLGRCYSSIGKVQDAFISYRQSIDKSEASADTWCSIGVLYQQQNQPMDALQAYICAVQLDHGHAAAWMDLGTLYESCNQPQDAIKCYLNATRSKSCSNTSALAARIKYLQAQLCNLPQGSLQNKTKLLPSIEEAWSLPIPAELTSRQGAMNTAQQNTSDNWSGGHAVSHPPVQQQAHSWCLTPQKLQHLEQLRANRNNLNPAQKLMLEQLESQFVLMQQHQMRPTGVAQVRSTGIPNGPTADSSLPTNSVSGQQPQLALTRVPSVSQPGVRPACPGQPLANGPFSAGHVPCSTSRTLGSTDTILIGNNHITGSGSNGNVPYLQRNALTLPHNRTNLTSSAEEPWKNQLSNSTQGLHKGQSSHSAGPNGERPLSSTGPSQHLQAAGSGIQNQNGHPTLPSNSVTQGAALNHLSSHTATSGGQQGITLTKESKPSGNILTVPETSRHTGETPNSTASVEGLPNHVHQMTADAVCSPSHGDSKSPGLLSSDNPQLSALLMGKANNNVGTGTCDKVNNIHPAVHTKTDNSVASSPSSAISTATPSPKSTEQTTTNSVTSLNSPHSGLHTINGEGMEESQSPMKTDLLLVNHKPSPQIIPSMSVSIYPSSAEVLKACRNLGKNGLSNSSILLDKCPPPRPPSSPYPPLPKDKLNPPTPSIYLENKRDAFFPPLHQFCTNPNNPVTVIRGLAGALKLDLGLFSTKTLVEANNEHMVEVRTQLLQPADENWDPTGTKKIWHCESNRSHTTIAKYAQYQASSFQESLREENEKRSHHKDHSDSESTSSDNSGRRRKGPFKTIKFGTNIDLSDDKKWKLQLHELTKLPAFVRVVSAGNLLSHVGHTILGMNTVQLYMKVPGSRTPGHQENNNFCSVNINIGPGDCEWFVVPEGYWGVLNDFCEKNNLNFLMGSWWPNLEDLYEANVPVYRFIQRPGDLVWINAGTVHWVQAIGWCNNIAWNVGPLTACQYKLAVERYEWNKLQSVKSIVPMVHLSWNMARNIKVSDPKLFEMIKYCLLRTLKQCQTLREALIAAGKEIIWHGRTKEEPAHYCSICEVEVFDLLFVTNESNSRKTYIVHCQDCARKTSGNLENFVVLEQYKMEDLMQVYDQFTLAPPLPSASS

- inhibition [1]: Active
- inhibition [2]: Active
- inhibition [3]: Active
- inhibition [4]: Active
- inhibition [5]: Active
- inhibition [6]: Active
- inhibition [7]: Active
- inhibition [8]: Active
- inhibition [9]: Active
- inhibition [10]: Active
- inhibition [11]: Active
- inhibition [12]: Active
- inhibition [13]: Active
- inhibition [14]: Active
- inhibition [15]: Active
- inhibition [16]: Active
- inhibition [17]: Active
- inhibition [18]: Active
Compound: CCOC(=O)CCNc1cc(N2CCc3ccccc3CC2)nc(-c2ccccn2)n1
